# Screens from PubChem.
# Most compounds without a hit are left out; they make up all but 2.9% or so of the library.
# SIRT5 block: SIRT5 desuccinylase inhibitors, primary screen, biochemical, fluorescence imaging, single point, set 5; hit rate 1.1% among 330,000; NAD-dependent protein deacylase sirtuin-5, mitochondrial (Homo sapiens), Q9NXA8; inhibition, % at 15 µM; Purified SirT5, succinyl-peptide AMC, trypsin-coupled fluorescence; in the data active = inhibition above about 15%; inconclusive = no clear call, values can overlap the other calls
# E-selectin induc: E-selectin induction in HUVECs, primary screen, imaging, HUVEC, immunofluorescence imaging, single point | activation, % at 7.58 µM | hit rate 0.37% among 260,000 | P16581 | normalized: neutral wells 0, TNF-alpha wells 100;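 active = mean E-selectin-positive cell signal at least 10% of the positive control, reached in at least 60% of replicates, without over 20% cell loss; inconclusive = no rule given, readout overlaps actives, possibly toxicity-flagged; inactive = the rest, including those meeting only one limit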
# Target sequence (P16581 whole entry, looked up): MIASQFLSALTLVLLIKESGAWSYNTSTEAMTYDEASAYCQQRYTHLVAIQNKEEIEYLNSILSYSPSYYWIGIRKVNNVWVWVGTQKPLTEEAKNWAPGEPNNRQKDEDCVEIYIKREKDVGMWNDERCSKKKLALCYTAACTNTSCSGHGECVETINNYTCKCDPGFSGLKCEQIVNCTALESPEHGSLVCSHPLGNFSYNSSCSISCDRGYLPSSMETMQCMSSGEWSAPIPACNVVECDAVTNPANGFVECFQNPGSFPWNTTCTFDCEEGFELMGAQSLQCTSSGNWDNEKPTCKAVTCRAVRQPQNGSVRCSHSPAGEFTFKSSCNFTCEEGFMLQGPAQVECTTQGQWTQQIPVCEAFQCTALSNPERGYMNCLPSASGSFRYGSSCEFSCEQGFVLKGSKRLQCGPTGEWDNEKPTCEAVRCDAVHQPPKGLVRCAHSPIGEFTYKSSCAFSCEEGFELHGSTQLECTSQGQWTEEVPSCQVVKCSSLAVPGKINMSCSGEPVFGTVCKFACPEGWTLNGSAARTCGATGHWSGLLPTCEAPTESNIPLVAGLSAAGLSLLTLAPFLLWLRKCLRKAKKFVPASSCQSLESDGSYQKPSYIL
#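 Test system: HUVEC | Signal: Immunofluorescence imaging | Read-out: Percent E-selectin-positive cells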
# DENV2 CPE rescue: inhibitors of DENV2 cytopathic effect, primary screen, cell-based, plate reader, single concentration | DENV2-infected cells, cytopathic effect rescue | CPE inhibition, % at 9.99 µM | hit rate 1.7% among 350,000; in the data active = CPE inhibition above about 20%, passing the limit was not always enough; inconclusive = no clear call, values can overlap the other calls; tested in BHK-21 cells;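 also: 0% = median of neutral control wells and 100% = median of positive control wells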
# The depositor's hits bear a star; ? = inconclusive; . = no result shown.
SMILES,SIRT5 block,E-selectin induc,DENV2 CPE rescue
CC(=O)NC1=NC(=O)/C(=C/c2cc(C)n(-c3cccc(C(=O)O)c3)c2C)S1,20*,.,-4
O=c1[nH]c(=S)[nH]c2c1[C@H](C1CC1)O[C@H](CCc1ccccc1)C2,-9,0,5
CCOC(=O)N1CCN(c2nc3ccccc3n3cnnc23)CC1,0,0,-5
Cc1cccc(-c2ccc([C@H]3[C@@H](CO)N4CCCCN(S(=O)(=O)c5ccccc5F)C[C@@H]34)cc2)c1,.,0,.
Cc1nc2ccc(C(=O)Nc3cccc(NS(C)(=O)=O)c3)cn2c1N(C)C(=O)CCc1ccccc1,1,1,-7
CC(C)C#Cc1cnc2c(c1)C(=O)N([C@@H](C)CO)C[C@H](C)[C@H](CN(C)C(=O)c1ccccc1)O2,17*,.,-3
Cc1ccc(C(=O)NCCC(=O)N2CCC3(CC2)NCCc2[nH]cnc23)cc1C,28*,0,4
Cc1ccc(S(=O)(=O)N(C)C[C@H]2OCCCC[C@@H](C)Oc3ccc(NS(=O)(=O)c4c(C)noc4C)cc3C(=O)N([C@H](C)CO)C[C@H]2C)cc1,0,.,21*
CCCNC(=O)CSc1nnc(-c2ccccc2Br)n1-c1cccc(C(F)(F)F)c1,-2,.,.
COCC1CCN(C(=O)c2cc(COc3ccc4c(c3)CCCC4)on2)C1 (configuration not stated),4,0,-12
CC(C)(C)c1cc(Cl)ccc1OCCOCCN1CCCC1,2,1,-1
Cc1ccc(-c2ccc3c(c2)O[C@H](CN(C)C(=O)Nc2ccccc2)[C@H](C)CN([C@H](C)CO)S3(=O)=O)cc1,0,0,1
CC(=O)Nc1ccc(-c2ccnc3c2CC(C(=O)Nc2ccccc2)O3)cc1 (configuration not stated),-4,0,56*
Cc1ccc(S(=O)(=O)N2CCN(C(=O)C(O)c3ccccc3)CC2)cc1 (configuration not stated),-2,0,37*
Cc1onc(-c2c(Cl)cccc2Cl)c1C(=O)N1CCN(Cc2ccccc2)CC1,2,.,-5
O=C(c1ccccc1F)N1C[C@@H]2O[C@H](CNS(=O)(=O)c3ccccc3)CC[C@@H]21,-3,.,61*
O=C(NC1CCCCC1)c1c2c(nc3ccccc13)CCC2,1,0,9
COC(=O)c1sc2nc(CN3CCOCC3)nc(N3CCOCC3)c2c1C,3,.,.
CCn1ccnc1CN1CCCC(C(=O)c2ccc3cc(OC)ccc3c2)C1 (configuration not stated),-2,2,-4
CCCCCC(=O)Nc1cc(S(=O)(=O)O)cc2cc(S(=O)(=O)O)cc(O)c12,36*,0,-16
COCCNc1nc(NCc2ccccc2F)c2sccc2n1,.,0,?
O=S(=O)(c1ccc(F)cc1)N1CCN(CC(O)COCc2ccccc2)CC1 (configuration not stated),4,.,15
O=C(COc1ccc2ccc(=O)oc2c1)NC1CCS(=O)(=O)C1 (configuration not stated),.,-1,0
CC(C)CC#Cc1ccc([C@@H]2[C@@H](CO)N3C(=O)CN(C(=O)c4ccccn4)C[C@H]23)cc1,33*,0,-7
CCOC(=O)[C@@H]1[C@H]2COc3ccc(Br)cc3[C@@H]2N2C(=O)N(c3ccc(F)cc3)C(=O)[C@@]12C,.,0,-15
SMILES,SIRT5 block,E-selectin induc,DENV2 CPE rescue
COc1ccc(-c2ccc([C@@H]3[C@H]4CN(C(=O)Cc5ccccn5)CC(=O)N4[C@H]3CO)cc2)cc1,28*,0,-6
CCCCc1nc2cc(C(=O)NCc3nccn3CC)ccc2o1,0,.,?
O=C(Cc1cccc(NC(=O)C2CCN(C(=O)C3CCC3)CC2)c1)Nc1cccc(C(=O)N2CCCCC2)c1,1,.,-1
C[C@H](CO)N1C[C@H](C)[C@H](CN(C)C(=O)Nc2ccc3c(c2)OCO3)Oc2ccc(NS(=O)(=O)c3ccccc3)cc2C1=O,4,0,-9
CCNC(=O)c1cc2c(c(-c3cccc(-c4ccncc4)c3)n1)[C@@H](CCO)N(S(=O)(=O)CC)C2,-2,0,51*
CC(C)NC(=O)COC(=O)c1cc(=O)[nH]c2ccccc12,4,.,1
O=C(Nc1ccc(F)cc1)N[C@H]1CC[C@@H](CCn2cc(-c3ccc(F)cc3)nn2)O[C@@H]1CO,-1,0,-8
